# Measured values reported in ChEMBL document CHEMBL1140263, “Structure-based design, synthesis, and study of potent inhibitors of beta-ketoacyl-acyl carrier protein synthase III as potential antimicrobial agents” (J Med Chem, 2005).
# Assays:
# [1] = biological target: T1, Beta-ketoacyl-[acyl-carrier-protein] synthase III (Enterococcus faecalis (strain ATCC 700802 / V583), UniProt Q820T1); experiment: Inhibitory concentration against Enterococcus faecalis beta-Ketoacyl-acyl carrier protein synthase III
# T1 sequence (Q820T1 whole entry): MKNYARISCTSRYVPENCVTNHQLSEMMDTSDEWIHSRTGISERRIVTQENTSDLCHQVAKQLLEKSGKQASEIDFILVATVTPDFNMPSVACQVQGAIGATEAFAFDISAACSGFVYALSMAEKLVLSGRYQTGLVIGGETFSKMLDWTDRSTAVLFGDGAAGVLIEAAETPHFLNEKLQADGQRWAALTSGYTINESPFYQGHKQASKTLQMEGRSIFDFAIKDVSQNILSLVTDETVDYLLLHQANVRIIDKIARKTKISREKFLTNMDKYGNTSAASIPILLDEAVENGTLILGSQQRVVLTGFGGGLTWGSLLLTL
# In short: (§1)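 Coupled FabD/FabH radiometric assay with His-tagged or tagless FabH expressed in E. coli BL21(DE3). The mix held 100 mM sodium phosphate pH 7.0, 2 mM DTT, 1 mM MgCl₂, 12.5 µM E. coli holo-ACP, 10 nM FabD and 3-5 nM FabH. Malonyl-CoA was added for 1 min, then acetyl-CoA plus [³H]acetyl-CoA, NADH and NADPH for 19 min. TCA-precipitated protein was counted by liquid scintillation; DMSO ≤2% final.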
# Staphylococcus aureus = experiment: Minimum inhibitory concentration against Staphylococcus aureus MRSA 703; type: functional
# [2] = biological target: T2, Beta-ketoacyl-[acyl-carrier-protein] synthase III (Staphylococcus aureus subsp. aureus Mu50, UniProt P68795); experiment: Inhibitory concentration against Staphylococcus aureus beta-Ketoacyl-acyl carrier protein synthase III
# T2 sequence (P68795 whole entry): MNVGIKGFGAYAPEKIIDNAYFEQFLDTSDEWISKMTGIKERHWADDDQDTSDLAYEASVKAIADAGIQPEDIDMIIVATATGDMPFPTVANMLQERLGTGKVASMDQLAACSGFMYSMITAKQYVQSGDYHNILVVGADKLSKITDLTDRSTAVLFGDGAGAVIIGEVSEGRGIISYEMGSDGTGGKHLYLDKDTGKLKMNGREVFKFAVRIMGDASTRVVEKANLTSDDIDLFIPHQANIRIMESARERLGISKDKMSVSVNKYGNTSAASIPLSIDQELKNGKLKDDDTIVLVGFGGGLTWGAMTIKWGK
# In short: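 Coupled FabD/FabH radiometric assay, 100 µL final, pH 7.0: 100 mM sodium phosphate, 2 mM DTT, 1 mM MgCl2, 12.5 µM E. coli holo-ACP, 10 nM FabD, 20 nM S. aureus FabH (His-tagged or tagless, expressed in E. coli BL21(DE3)). FabD started with malonyl-CoA for 1 min. Acetyl-CoA plus [3H]acetyl-CoA, NADH and NADPH then added; FabH reaction 19 min. Stopped with TCA; pellet counted by liquid scintillation. DMSO ≤2% final.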
# Escherichia coli = experiment: Minimum inhibitory concentration against Escherichia coli TolC- mutant in presence of membrane permeablizing agent polymyxin B; type: functional
# [3] = biological target: T3, Beta-ketoacyl-[acyl-carrier-protein] synthase III (Streptococcus pyogenes serotype M3 (strain ATCC BAA-595 / MGAS315), UniProt P0DB00); experiment: Inhibitory concentration against Streptococcus pyogenes beta-Ketoacyl-acyl carrier protein synthase III
# T3 sequence (P0DB00 whole entry): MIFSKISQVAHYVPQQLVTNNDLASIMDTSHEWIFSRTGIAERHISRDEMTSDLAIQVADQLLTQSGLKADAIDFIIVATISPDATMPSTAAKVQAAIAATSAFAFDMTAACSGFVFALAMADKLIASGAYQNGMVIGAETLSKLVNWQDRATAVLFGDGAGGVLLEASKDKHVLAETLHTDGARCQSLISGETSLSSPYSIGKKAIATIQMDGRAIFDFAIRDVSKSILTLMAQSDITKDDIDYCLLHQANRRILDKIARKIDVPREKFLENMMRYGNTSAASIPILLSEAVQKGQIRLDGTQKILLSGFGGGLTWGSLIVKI
# In short: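 S. pyogenes FabH (10 nM, His-tagged or tagless, expressed in E. coli BL21(DE3)) was run in a coupled assay with 10 nM FabD, 12.5 µM holo-ACP, 100 mM sodium phosphate pH 7.0, 2 mM DTT and 1 mM MgCl₂. Malonyl-CoA was added for 1 min, then [³H]acetyl-CoA/acetyl-CoA with NADH and NADPH for 19 min. The reaction was stopped with cold TCA and the pellet read by scintillation. Inhibitor DMSO ≤2%.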
# Streptococcus pyogenes = experiment: Minimum inhibitory concentration against Streptococcus pyogenes NZ131; type: functional
# [4] = biological target: T4, Beta-ketoacyl-[acyl-carrier-protein] synthase III (Haemophilus influenzae (strain ATCC 51907 / DSM 11121 / KW20 / Rd), UniProt P43711); experiment: Inhibitory concentration against Haemophilus influenzae beta-Ketoacyl-acyl carrier protein synthase III; in short: as §1
# T4 sequence (P43711 whole entry): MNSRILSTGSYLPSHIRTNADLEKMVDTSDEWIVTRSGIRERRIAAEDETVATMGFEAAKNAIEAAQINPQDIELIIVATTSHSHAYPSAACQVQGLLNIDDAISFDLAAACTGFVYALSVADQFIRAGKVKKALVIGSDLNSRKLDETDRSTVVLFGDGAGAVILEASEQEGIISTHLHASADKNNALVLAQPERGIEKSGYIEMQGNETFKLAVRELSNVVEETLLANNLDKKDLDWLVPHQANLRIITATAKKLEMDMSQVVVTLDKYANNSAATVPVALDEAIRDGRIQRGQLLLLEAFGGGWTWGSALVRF
# Neisseria meningitidis = experiment: Minimum inhibitory concentration against Neisseria meningitides MC58 in presence of membrane permeablizing agent polymyxin B; type: functional
# Streptococcus pneumoniae = experiment: Minimum inhibitory concentration against Streptococcus pneumonia ATCC 6301; type: functional
# [5] = Minimum inhibitory concentration against Enterococcus faecalis VRE 583; type: functional, Enterococcus faecalis V583
smiles,measurement,setting,value
O=C(Nc1ccccc1C(=O)O)c1ccc(N2CCOCC2)c(Oc2ccccc2)c1,IC50,[1],3.2 µM
O=C(Nc1ccccc1C(=O)O)c1ccc(N2CCSCC2)c(Oc2ccccc2)c1,IC50,[1],1.2 µM
CS(=O)(=O)c1ccc(-c2ccc(C(=O)Nc3ccccc3C(=O)O)cc2Oc2ccccc2)cc1,IC50,[1],0.028 µM
same,MIC,Staphylococcus aureus,45 µg/mL
same,IC50,[2],24 µM
same,MIC,Escherichia coli,5.6 µg/mL
same,IC50,[3],0.003 µM
same,MIC,Streptococcus pyogenes,22 µg/mL
same,IC50,[4],> 100 µM
same,MIC,Neisseria meningitidis,5.6 µg/mL
same,MIC,Streptococcus pneumoniae,45 µg/mL
same,MIC,[5],> 45 µg/mL
O=C(Nc1cccnc1C(=O)O)c1cccc(Oc2ccccc2)c1,IC50,[1],290 µM
O=C(Nc1cccc(O)c1C(=O)O)c1ccc(Br)c(Oc2ccccc2)c1,IC50,[1],0.062 µM
same,MIC,Staphylococcus aureus,45 µg/mL
same,IC50,[2],12.3 µM
same,MIC,Escherichia coli,2.8 µg/mL
same,IC50,[3],0.034 µM
same,MIC,Streptococcus pyogenes,11.3 µg/mL
same,IC50,[4],20 µM
same,MIC,Neisseria meningitidis,2.8 µg/mL
same,MIC,Streptococcus pneumoniae,45 µg/mL
same,MIC,[5],> 45 µg/mL
O=C(Nc1cccc(O)c1C(=O)O)c1ccc(-c2ccccc2)c(Oc2ccccc2)c1,IC50,[1],0.004 µM
same,MIC,Staphylococcus aureus,22 µg/mL
same,IC50,[2],3.8 µM
same,MIC,Escherichia coli,1.4 µg/mL
same,IC50,[3],0.004 µM
same,MIC,Streptococcus pyogenes,5.6 µg/mL
same,IC50,[4],2.4 µM
same,MIC,Neisseria meningitidis,1.4 µg/mL
same,MIC,Streptococcus pneumoniae,22 µg/mL
same,MIC,[5],> 45 µg/mL
O=C(Nc1ccccc1C(=O)O)c1cccc(Oc2ccncc2)c1,IC50,[1],10 µM
CCN(CC)S(=O)(=O)c1cc(C(=O)Nc2ccccc2C(=O)O)ccc1-c1ccccc1,IC50,[1],1.6 µM
CCN(CC)S(=O)(=O)c1cc(C(=O)Nc2ccccc2C(=O)O)ccc1Oc1ccccc1,IC50,[1],6.1 µM
Cc1cc(-c2ccc(C(=O)Nc3ccccc3C(=O)O)cc2Oc2ccccc2)ccc1F,IC50,[1],0.24 µM
same,MIC,Staphylococcus aureus,5.6 µg/mL
same,MIC,Escherichia coli,0.7 µg/mL
same,MIC,Streptococcus pyogenes,2.8 µg/mL
same,MIC,Neisseria meningitidis,0.7 µg/mL
same,MIC,Streptococcus pneumoniae,0.7 µg/mL
same,MIC,[5],2.8 µg/mL
O=C(Nc1ccccc1C(=O)O)c1ccc(F)c(Oc2ccccc2)c1,IC50,[1],3.8 µM
O=C(Nc1ccccc1C(=O)O)c1ccc(-c2cccnc2)c(Oc2ccccc2)c1,IC50,[1],0.11 µM
O=C(Nc1ccccc1C(=O)O)c1ccc(-c2ccc(C(F)(F)F)cc2)c(Oc2ccccc2)c1,IC50,[1],0.096 µM
same,MIC,Staphylococcus aureus,5.6 µg/mL
same,MIC,Escherichia coli,0.7 µg/mL
same,MIC,Streptococcus pyogenes,2.8 µg/mL
same,MIC,Neisseria meningitidis,1.4 µg/mL
same,MIC,Streptococcus pneumoniae,0.7 µg/mL
same,MIC,[5],5.6 µg/mL
O=C(Nc1ccccc1C(=O)O)c1ccc(Br)c(Oc2ccccc2)c1,IC50,[1],1.1 µM
O=C(Nc1ccccc1C(=O)O)c1ccc(N2CCNCC2)c(Oc2ccccc2)c1,IC50,[1],185 µM
O=C(Nc1cccc(O)c1C(=O)O)c1cccc(Oc2ccccc2)c1,IC50,[1],0.41 µM
O=C(Nc1ccccc1C(=O)O)c1cccc(Oc2ccccc2)c1,IC50,[1],2.7 µM
CCN(CC)S(=O)(=O)c1cc(C(=O)Nc2ccccc2C(=O)O)ccc1Br,IC50,[1],1.6 µM
O=C(Nc1ccccc1C(=O)O)c1ccc(-c2ccccc2)c(Oc2ccccc2)c1,IC50,[1],0.056 µM
same,MIC,Staphylococcus aureus,11.3 µg/mL
same,IC50,[2],10 µM
same,MIC,Escherichia coli,1.4 µg/mL
same,IC50,[3],0.05 µM
same,IC50,[4],> 100 µM
same,MIC,Neisseria meningitidis,1.4 µg/mL
same,MIC,Streptococcus pneumoniae,1.4 µg/mL
same,MIC,[5],22 µg/mL
Cc1ccc(-c2ccc(C(=O)Nc3ccccc3C(=O)O)cc2Oc2ccccc2)cc1,IC50,[1],0.16 µM
O=C(O)c1ccc(Oc2cccc(C(=O)Nc3ccccc3C(=O)O)c2)cc1,IC50,[1],4.4 µM
O=C(Nc1ccccc1C(=O)O)c1ccc(-c2cn[nH]c2)c(Oc2ccccc2)c1,IC50,[1],22 µM
O=C(Nc1ccsc1C(=O)O)c1cccc(Oc2ccccc2)c1,IC50,[1],10.1 µM
